Test results from ChEMBL document CHEMBL1949523, “Synthesis and evaluation of aza-peptidyl inhibitors of the lysosomal asparaginyl endopeptidase, legumain” (Bioorg Med Chem Lett, 2012).
Activity calls are given as the source filed them. The calls are words filed in the database; no cut-off is given here.

Tests used:
Legumain = molecular target: T1, Legumain (Mus musculus, UniProt O89017); assay: Inhibition of mouse recombinant legumain using Cbz-Ala-Ala-Asn-AMC as substrate measured every 30 secs for 2.5 hrs by fluorimetry
T1 sequence (O89017 whole entry): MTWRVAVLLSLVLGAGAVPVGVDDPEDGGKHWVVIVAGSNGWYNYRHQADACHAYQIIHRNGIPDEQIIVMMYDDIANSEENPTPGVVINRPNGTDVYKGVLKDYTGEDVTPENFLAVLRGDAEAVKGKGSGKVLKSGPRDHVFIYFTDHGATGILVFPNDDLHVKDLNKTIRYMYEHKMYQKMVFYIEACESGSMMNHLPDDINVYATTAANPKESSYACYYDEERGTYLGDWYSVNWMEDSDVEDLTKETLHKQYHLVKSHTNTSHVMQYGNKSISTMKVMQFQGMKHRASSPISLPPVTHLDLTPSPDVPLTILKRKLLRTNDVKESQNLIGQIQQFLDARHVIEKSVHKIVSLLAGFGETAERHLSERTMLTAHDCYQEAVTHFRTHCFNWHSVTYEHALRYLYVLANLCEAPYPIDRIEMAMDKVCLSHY

[1] = Inhibition of cathepsin L using Cbz-Phe-Arg-AMC as substrate measured every 30 secs for 2.5 hrs by fluorimetry
Legumain (Mus musculus) = molecular target: T2, Legumain (Mus musculus) (UniProt O89017); assay: Binding affinity to legumain in mouse RAW264.7 cells at 0.1 to 10 uM after 60 mins by SDS-PAGE analysis; assay type: cell-based
T2 sequence (whole entry): T1 sequence (O89017 whole entry)
Outline: (§1)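 RAW 264.7 macrophages incubated with Cy5-labeled probes for 60 min across a concentration range. Cells lysed hypotonically, labeled proteins resolved on 12.5% SDS-PAGE, detected by in-gel fluorescence scanning.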

[2] = molecular target: T3, Pro-cathepsin H (Mus musculus) (UniProt P49935); assay: Binding affinity to cathepsin H in mouse RAW264.7 cells at 10 uM after 60 mins by SDS-PAGE analysis; assay type: cell-based; outline: as §1
T3 sequence (whole entry): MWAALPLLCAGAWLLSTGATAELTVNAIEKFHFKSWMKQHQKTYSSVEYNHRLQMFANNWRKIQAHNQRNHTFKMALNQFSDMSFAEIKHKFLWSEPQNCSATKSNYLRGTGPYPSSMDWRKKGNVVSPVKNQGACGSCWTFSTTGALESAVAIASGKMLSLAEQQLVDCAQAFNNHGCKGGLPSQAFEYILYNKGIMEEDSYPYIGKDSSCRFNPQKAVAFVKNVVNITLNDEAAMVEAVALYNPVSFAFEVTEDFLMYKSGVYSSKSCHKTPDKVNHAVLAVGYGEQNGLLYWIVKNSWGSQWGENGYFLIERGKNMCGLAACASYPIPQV

[3] = molecular target: Cathepsin B (Mus musculus) (UniProt P10605); assay: Binding affinity to cathepsin B in mouse RAW264.7 cells at 10 uM after 60 mins by SDS-PAGE analysis; assay type: cell-based; outline: as §1
Sequence of Cathepsin B (Mus musculus) (P10605 80-333 limits assumed): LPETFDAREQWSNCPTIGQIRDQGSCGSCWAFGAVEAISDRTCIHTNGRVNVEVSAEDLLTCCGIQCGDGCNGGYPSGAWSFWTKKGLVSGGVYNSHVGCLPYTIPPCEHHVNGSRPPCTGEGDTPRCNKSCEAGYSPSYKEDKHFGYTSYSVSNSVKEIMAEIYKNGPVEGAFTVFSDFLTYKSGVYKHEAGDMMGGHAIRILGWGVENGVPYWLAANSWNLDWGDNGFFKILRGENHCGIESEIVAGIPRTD

| SMILES | IC50 (Legumain) [µM] | IC50 [1] [µM] | further results |
| --- | --- | --- | --- |
| CCOC(=O)/C=C/C(=O)N(CC(N)=O)NC(=O)[C@@H]1CCCN1C(=O)[C@@H]1Cc2ccccc2CN1C(C)=O | > 1 | – | – |
| CCOC(=O)/C=C/C(=O)N(CC(N)=O)NC(=O)[C@@H]1CCCN1C(=O)CCCCCNC(=O)CCCCCN1/C(=C/C=C/C=C/CC2=[N+](CC)c3ccc(S(=O)(=O)O)cc3C2(C)C)C(C)(C)c2cc(S(=O)(=O)[O-])ccc21 | – | – | Activity (Legumain (Mus musculus)): Active |
| CCOC(=O)/C=C/C(=O)N(CC(N)=O)NC(=O)[C@@H]1CCCN1C(=O)[C@H](Cc1ccc(O)c([N+](=O)[O-])c1)NC(C)=O | > 1 | – | – |
| CCOC(=O)/C=C/C(=O)N(CC(N)=O)NC(=O)[C@@H]1CCCN1C(=O)c1cccc(NC(C)=O)c1 | > 1 | – | – |
| CCOC(=O)/C=C/C(=O)N(CC(N)=O)NC(=O)[C@@H]1CCCN1C(=O)c1ccc(CNC(C)=O)cc1 | 0.267 | – | – |
| CCOC(=O)[C@@H]1O[C@H]1C(=O)N(CC(N)=O)NC(=O)[C@@H]1CCCN1C(=O)C1(NC(=O)CCCCCNC(=O)CCCCCN2/C(=C/C=C/C=C/C3=[N+](CC)c4ccc(S(=O)(=O)O)cc4C3(C)C)C(C)(C)c3cc(S(=O)(=O)[O-])ccc32)CC1 | – | – | Activity [2]: Active; Activity [3]: Active; Activity (Legumain (Mus musculus)): Active |
| CCOC(=O)/C=C/C(=O)N(CC(N)=O)NC(=O)[C@@H]1CCCN1C(=O)[C@H](CC)NC(=O)CCCCCNC(=O)CCCCCN1/C(=C/C=C/C=C/C2=[N+](CC)c3ccc(S(=O)(=O)O)cc3C2(C)C)C(C)(C)c2cc(S(=O)(=O)[O-])ccc21 | – | – | Activity (Legumain (Mus musculus)): Active |
| CCOC(=O)C1OC1C(=O)N(CC(N)=O)NC(=O)[C@@H]1CCCN1C(=O)CCCCCNC(=O)CCCCCN1/C(=C/C=C/C=C/C2=[N+](CC)c3ccc(S(=O)(=O)O)cc3C2(C)C)C(C)(C)c2cc(S(=O)(=O)[O-])ccc21 (some centres not stated) | – | – | Activity [2]: Active; Activity [3]: Active; Activity (Legumain (Mus musculus)): Active |
| CCOC(=O)/C=C/C(=O)N(CC(N)=O)NC(=O)[C@@H]1CCCN1C(=O)C(C)(C)NC(C)=O | 0.198 | – | – |

Continued by falling IC50 (Legumain), values first:

| IC50 (Legumain) [µM] | IC50 [1] [µM] | SMILES | further results |
| --- | --- | --- | --- |
| 0.167 | – | CCOC(=O)/C=C/C(=O)N(CC(N)=O)NC(=O)[C@@H]1CCCN1C(=O)[C@H]1CSCN1C(C)=O | – |
| 0.148 | – | CCOC(=O)/C=C/C(=O)N(CC(N)=O)NC(=O)[C@@H]1CCCN1C(=O)C(NC(C)=O)=C(C)C | – |
| 0.141 | – | C/C=C(\NC(C)=O)C(=O)N1CCC[C@H]1C(=O)NN(CC(N)=O)C(=O)/C=C/C(=O)OCC | – |
| 0.017 | 855 | C#CC[C@H](NC(C)=O)C(=O)N1CCC[C@H]1C(=O)NN(CC(N)=O)C(=O)/C=C/C(=O)OCC | – |
| 0.0093 | > 1000 | CCOC(=O)/C=C/C(=O)N(CC(N)=O)NC(=O)[C@@H]1CCCN1C(=O)C1(NC(C)=O)CC1 | – |
| 0.0093 | 370 | CCOC(=O)C1OC1C(=O)N(CC(N)=O)NC(=O)[C@@H]1CCCN1C(C)=O (some centres not stated) | – |
| 0.0086 | 358 | C#CC[C@H](NC(C)=O)C(=O)N1CCC[C@H]1C(=O)NN(CC(N)=O)C(=O)C1OC1C(=O)OCC (some centres not stated) | – |
| 0.0083 | > 1000 | CCOC(=O)/C=C/C(=O)N(CC(N)=O)NC(=O)[C@@H]1CCCN1C(C)=O | – |
| 0.0081 | 890 | CCOC(=O)C1OC1C(=O)N(CC(N)=O)NC(=O)[C@@H]1CCCN1C(=O)[C@H](CC)NC(C)=O (some centres not stated) | – |
| 0.0065 | 964 | CCOC(=O)/C=C/C(=O)N(CC(N)=O)NC(=O)[C@@H]1CCCN1C(=O)[C@H](CC)NC(C)=O | – |
| 0.0044 | 106 | CCOC(=O)C1OC1C(=O)N(CC(N)=O)NC(=O)[C@@H]1CCCN1C(=O)C1(NC(C)=O)CC1 (some centres not stated) | – |
